{"data": "Results from different studies", "effect on": "enzyme activity", "action": "inhibitor", "rep main protease": "Replicase polyprotein 1ab, main protease (rep, Severe acute respiratory syndrome coronavirus 2, UniProt P0DTD1)", "rep papain-like protease": "Replicase polyprotein 1ab, papain-like protease (rep, Severe acute respiratory syndrome coronavirus 2, UniProt P0DTD1)", "note": "Protocols differ between the studies behind these lines."}
{"Structure (SMILES)": "COc1cc(O)c2c(c1)OC/C(=C\\c1ccc(O)cc1)C2=O", "target": "rep main protease", "setting": "20 µM", "inhibition [%]": 16.7}
{"Structure (SMILES)": "O=C1C=C(O)C(=O)c2ccccc21", "target": "rep main protease", "setting": "10 µM", "inhibition [%]": -1.7}
{"Structure (SMILES)": "N=C(N)c1ccc2cc(OC(=O)c3ccc(N=C(N)N)cc3)ccc2c1", "target": "rep main protease", "setting": "10 µM", "inhibition [%]": 13}
{"Structure (SMILES)": "Cc1ccc2nc(Cl)c(C=Nc3cc(Br)ccn3)cc2c1", "target": "rep papain-like protease", "setting": "10 µM", "inhibition [%]": 4.6}
{"Structure (SMILES)": "Cc1cc(NC(=O)c2cc3c(=O)n4cccc(C)c4nc3n2C)ccc1Br", "target": "rep main protease", "setting": "1 mM", "inhibition [%]": 82}
{"Structure (SMILES)": "NC(=O)c1c[nH]c(Cc2ccccc2)cc1=O", "target": "rep main protease", "setting": "20 µM", "inhibition [%]": 10.9}
{"Structure (SMILES)": "C[C@]1(C(=O)NC[C@H](NC(=O)c2cncc3[nH]ccc23)c2ccc3ccccc3c2)CCNC1=O", "target": "rep main protease", "setting": "5 µM", "inhibition [%]": 13.7}
{"Structure (SMILES)": "C/N=c1\\nc(-c2ccccc2)n(-c2ccccc2)s1", "target": "rep main protease", "setting": "0.1 µM", "inhibition [%]": 16.4}
{"Structure (SMILES)": "CCOC(=O)COc1cc(C)cc2c1C(=O)C=CC2=O", "target": "rep main protease", "setting": "10 µM", "inhibition [%]": 97.5}
{"Structure (SMILES)": "COc1c(-c2ccc(O)c(CC=C(C)C)c2)oc2cc(O)cc(O)c2c1=O", "target": "rep main protease", "setting": "8 µM", "inhibition [%]": 16.9}
{"Structure (SMILES)": "O=C1NCc2c1cccc2C(=O)N[C@H](CNC(=O)c1ccnc2[nH]ncc12)c1ccccc1", "target": "rep main protease", "setting": "5 µM", "inhibition [%]": 10}
{"Structure (SMILES)": "O=c1c(O)c(-c2ccc(O)cc2)oc2cc(O)cc(O)c12", "target": "rep main protease", "setting": "20 µM", "inhibition [%]": 12}
{"Structure (SMILES)": "Oc1cc2c(cc1O)[C@H]1c3ccccc3CN[C@@H]1CC2 (racemic)", "target": "rep main protease", "setting": "20 µM", "inhibition [%]": -15.1}
{"Structure (SMILES)": "CC(=O)N[C@H](CCCCN)C(=O)N[C@H](Cc1c[nH]c2ccccc12)C(=O)N[C@H](CO)C(=O)N[C@H](Cc1ccc(O)cc1)C(=O)N[C@H](CCC(N)=O)C(=O)N1CCC[C@@H]1C(=O)N[C@@H](C(=O)N[C@H](Cc1c[nH]c2ccccc12)C(=O)N[C@H](CC(=O)O)C(=O)N[C@H](Cc1c[nH]c2ccccc12)C(=O)N[C@@H](C(=O)N[C@H](Cc1c[nH]c2ccccc12)C(=O)N[C@H](CO)C(=O)N[C@H](CCC(=O)O)C(=O)N[C@H](Cc1c[nH]cn1)C(=O)N[C@H](C)C(=O)N[C@H](CCCNC(=N)N)C(N)=O)[C@H](C)O)[C@H](C)O", "target": "rep main protease", "assay": "fluorescence", "setting": "140 µM", "inhibition [%]": 100}
{"Structure (SMILES)": "O=C(O)[C@H]1O[C@@H](Oc2cc3oc(-c4ccc(O)cc4)cc(=O)c3c(O)c2O)[C@H](O)[C@@H](O)[C@@H]1O", "target": "rep main protease", "setting": "10 µM", "inhibition [%]": 18.9}
{"Structure (SMILES)": "O=C(Oc1cc([N+](=O)[O-])ccc1F)c1cccc2[nH]ccc12", "target": "rep main protease", "assay": "fluorescence", "setting": "10 µM, pH 7.2", "inhibition [%]": 2}
{"Structure (SMILES)": "C[C@@H]1O[C@@H](OC[C@H]2O[C@@H](OCCc3ccc(O)c(O)c3)[C@H](OC(=O)/C=C/c3ccc(O)c(O)c3)[C@@H](O)[C@@H]2O)[C@H](O)[C@H](O)[C@H]1O", "target": "rep main protease", "setting": "10 µM", "inhibition [%]": 61.7}
{"Structure (SMILES)": "Cc1cccc2cc(/C=N\\c3ccc(-c4nc5ccccc5[nH]4)cc3)c(Cl)nc12", "target": "rep papain-like protease", "setting": "100 µM", "inhibition [%]": 44.9}
{"Structure (SMILES)": "O=C(CCc1ccc(O)cc1)c1c(O)cc(O)cc1O[C@@H]1O[C@H](CO)[C@@H](O)[C@H](O)[C@H]1O", "target": "rep main protease", "assay": "FRET", "setting": "10 µM, 10 min", "inhibition [%]": "25 to 50"}
{"Structure (SMILES)": "Cc1nc(C(=O)N2CC[C@@H]([C@@H]3CCCN3C(=O)c3cc(O)c4ccoc4c3)C2)cc(=O)[nH]1", "target": "rep main protease", "setting": "5 µM", "inhibition [%]": 12.2}
{"Structure (SMILES)": "CCc1ccc(NC(=O)c2cc3c(=O)n4ccccc4nc3n2C)cc1", "target": "rep main protease", "setting": "1 mM", "inhibition [%]": 76}
{"Structure (SMILES)": "Cc1ccc2nc(Cl)c(/C=N/c3cccc([N+](=O)[O-])c3)cc2c1", "target": "rep papain-like protease", "setting": "10 µM", "inhibition [%]": 5.3}
{"Structure (SMILES)": "Cn1c(C(=O)Nc2ccc3c(c2)OCCO3)cc2c(=O)n3ccccc3nc21", "target": "rep main protease", "setting": "100 µM", "inhibition [%]": 71}
{"Structure (SMILES)": "Cc1cc(OCc2ccccc2)c2c(c1)C(=O)C=CC2=O", "target": "rep main protease", "setting": "10 µM", "inhibition [%]": 96.4}
{"Structure (SMILES)": "Cn1cc2c(n1)c(=O)n(Cc1ccc(F)cc1)c1nn(CCOc3ccc(F)cc3)c(=O)n21", "target": "rep main protease", "setting": "20 µM", "inhibition [%]": 13}
{"Structure (SMILES)": "O=C1C=CC(=O)c2c(O)cccc21", "target": "rep main protease", "setting": "0.1 µM", "inhibition [%]": 20.3}
{"Structure (SMILES)": "O=C(Oc1cc(Cl)cc([N+](=O)[O-])c1)c1cccc2[nH]ccc12", "target": "rep main protease", "assay": "fluorescence", "setting": "10 µM, pH 7.2", "inhibition [%]": 1}
{"Structure (SMILES)": "COc1ccc(OC)c2c1C(=O)C=CC2=O", "target": "rep main protease", "setting": "1 µM", "inhibition [%]": 75.1}
{"Structure (SMILES)": "COc1cc(C[C@@H](C)[C@@H](C)Cc2cc(O)c(OC)c(OC)c2)cc(O)c1OC", "target": "rep main protease", "assay": "FRET", "setting": "8 µM", "inhibition [%]": 58}
{"Structure (SMILES)": "CN1CCc2cccc3c2[C@H]1Cc1ccc(O)c(O)c1-3", "target": "rep main protease", "setting": "20 µM", "inhibition [%]": -23}
{"Structure (SMILES)": "COCOc1cc(C)cc2c1C(=O)C=CC2=O", "target": "rep main protease", "setting": "10 µM", "inhibition [%]": 79.6}
{"Structure (SMILES)": "NC(=O)CCOC1CCN(C(c2ccccc2)c2ccccc2)CC1", "target": "rep main protease", "setting": "20 µM", "inhibition [%]": 11.5}
{"Structure (SMILES)": "COc1cc([C@H]2OC[C@H]3[C@@H]2CO[C@H]3c2ccc(OC)c(OC)c2)ccc1O", "target": "rep papain-like protease", "setting": "50 µM", "inhibition [%]": 8.5}
{"Structure (SMILES)": "O=C(NCc1cccnc1)Nc1csc([N+](=O)[O-])c1", "target": "rep main protease", "setting": "20 µM", "inhibition [%]": 4.45}
{"Structure (SMILES)": "O=C(/C=C/c1ccc(O)c(O)c1)OC1CC(OC(=O)/C=C/c2ccc(O)c(O)c2)(C(=O)O)CC(O)C1O (centres unmarked)", "target": "rep papain-like protease", "setting": "50 µM", "inhibition [%]": 14.4}
{"Structure (SMILES)": "O=C(CSc1nnc2c(n1)[nH]c1ccccc12)Nc1cccc(S(=O)(=O)N2CCOCC2)c1", "target": "rep main protease", "setting": "100 µg/mL", "inhibition [%]": 0}
{"Structure (SMILES)": "COc1cc(-c2oc3cc(O)cc(O)c3c(=O)c2O)ccc1O", "target": "rep main protease", "assay": "FRET", "setting": "10 µM, 10 min", "inhibition [%]": "25 to 50"}
{"Structure (SMILES)": "Cn1c(C(=O)Nc2ccc(Cl)cc2)cc2c(=O)n3ccccc3nc21", "target": "rep main protease", "setting": "1 mM", "inhibition [%]": 72}
{"Structure (SMILES)": "O=C(Oc1cncc(Cl)c1)c1cc2cc(Cl)ccc2[nH]1", "target": "rep main protease", "assay": "fluorescence", "setting": "10 µM, pH 7.2", "inhibition [%]": 100}
{"Structure (SMILES)": "O=c1cc(-c2ccccc2)oc2cc(O)c(O)c(O)c12", "target": "rep main protease", "setting": "10 µM", "inhibition [%]": 87}
{"Structure (SMILES)": "Cc1ccc(NC(=O)c2cc3c(=O)n4cccc(C)c4nc3n2C)cc1Cl", "target": "rep main protease", "setting": "100 µM", "inhibition [%]": 37}
